Experimental data from ChEMBL document CHEMBL4261513, “Dichloro-naphthoquinone as a non-classical inhibitor of the mycobacterial carbonic anhydrase Rv3588c” (Medchemcomm, 2017).

Columns and labels:
[1] = molecular target: T1, Carbonic anhydrase 2 (Mycobacterium tuberculosis) (UniProt P9WPJ9); experiment: Inhibition of recombinant Mycobacterium tuberculosis N-terminal Hi-tagged Rv3588c expressed in Escherichia coli BL21-Al cells assessed as enzyme residual activity at 25 uM measured for 10 secs by m-cresol purple staining based stopped-flow CO2 hydration assay relative to control
T1 sequence (whole entry): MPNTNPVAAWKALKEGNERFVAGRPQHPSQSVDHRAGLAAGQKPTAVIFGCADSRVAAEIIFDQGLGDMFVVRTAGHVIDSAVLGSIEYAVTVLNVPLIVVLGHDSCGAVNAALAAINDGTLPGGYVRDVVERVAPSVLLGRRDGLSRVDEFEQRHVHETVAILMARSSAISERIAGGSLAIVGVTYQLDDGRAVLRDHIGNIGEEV
Outline: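 Rv3588c with an N-terminal His tag, purified by QA52 anion exchange and then Ni-NTA at pH 8.0, and dialysed into 100 mM NaCl, 20 mM HEPES pH 7.5. Stopped-flow CO2 hydration followed by m-cresol purple absorbance. Sample buffer was 100 mM Na2SO4, 25 mM TAPS pH 8.5, 5 μM protein plus compound, mixed 1:1 with CO2-saturated water. Initial rates over the first 10 s, at least five traces each.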

[2] = molecular target: T2, Beta-carbonic anhydrase 1 (Mycobacterium tuberculosis) (UniProt P9WPJ7); experiment: Inhibition of recombinant Mycobacterium tuberculosis Rv1284 expressed in Escherichia coli BL21-Al cells assessed as enzyme residual activity at 25 uM measured for 10 secs by m-cresol purple staining based stopped-flow CO2 hydration assay relative to control
T2 sequence (whole entry): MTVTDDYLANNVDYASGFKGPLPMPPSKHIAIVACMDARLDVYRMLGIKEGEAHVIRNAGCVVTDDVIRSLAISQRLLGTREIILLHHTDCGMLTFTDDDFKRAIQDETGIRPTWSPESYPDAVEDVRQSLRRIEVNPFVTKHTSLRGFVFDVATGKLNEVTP
Outline: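 Untagged Rv1284, purified by QA52 anion exchange at pH 8.0 and SP-Sepharose cation exchange at pH 4.5, and dialysed into 100 mM NaCl, 20 mM HEPES pH 7.5. Stopped-flow CO2 hydration with m-cresol purple read-out. Sample buffer was 100 mM Na2SO4, 25 mM TAPS pH 8.5, 5 μM enzyme plus compound, mixed 1:1 with CO2-saturated water. Initial rates from the first 10 s, at least five traces.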

[3] = molecular target: T2, Beta-carbonic anhydrase 1 (Mycobacterium tuberculosis); experiment: Binding affinity to recombinant Mycobacterium tuberculosis Rv1284 expressed in Escherichia coli BL21-Al cells assessed as change in melting temperature by SYPRO Orange dye based differential scanning fluorimetric method
[4] = molecular target: T1, Carbonic anhydrase 2 (Mycobacterium tuberculosis); experiment: (§1) Inhibition of recombinant Mycobacterium tuberculosis N-terminal Hi-tagged Rv3588c expressed in Escherichia coli BL21-Al cells measured for 10 secs by m-cresol purple staining based stopped-flow CO2 hydration assay
Outline: (§2)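 His-tagged Rv3588c in stopped-flow CO2 hydration with m-cresol purple read-out, in 100 mM Na2SO4, 25 mM TAPS pH 8.5 against CO2-saturated water. Five compound concentrations, starting from […]. Initial rates taken over the first 10 s. Dose-response data fitted to a curve.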

[5] = molecular target: T3, Carbonic anhydrase 2 (Mycobacterium tuberculosis, UniProt P9WPJ9); experiment: as §1; outline: as §2
T3 sequence (P9WPJ9 whole entry): T1 sequence (whole entry)

[6] = molecular target: Carbonic anhydrase 2 (Homo sapiens) (UniProt P00918); experiment: Inhibition of recombinant human carbonic anhydrase 2 expressed in Escherichia coli BL21 (DE3) assessed as enzyme residual activity at 25 uM measured for 10 secs by m-cresol purple staining based stopped-flow CO2 hydration assay relative to control
Outline: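 Codon-optimised synthetic human CA II gene expressed in bacteria. Activity measured by stopped-flow CO2 hydration, monitoring m-cresol purple absorbance. Sample buffer was 100 mM Na2SO4, 25 mM TAPS pH 8.5, 5 μM protein with compound, mixed 1:1 with CO2-saturated water. Initial rates over the first 10 s, from at least five traces per compound.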

SMILES | Activity [1] [%] | Activity [2] [%] | deltaTm [3] [K] | Imax [4] [%] | IC50 [5] [nM] | Activity [6] [%]
O=C1C2=C(C(=O)c3ccccc31)S(=O)(=O)C=CN2 | 78.3 | 74.6 | -1.1 |  |  | 
O=C1C(Cl)=C(Cl)C(=O)c2ccccc21 [Dichlon] | 16.1 | 81.5 | -10.2 | 84 | 1200 | 96.8
O=C1C2=C(C(=O)c3ccccc31)S(=O)(=O)CCN2 | 80.6 | 79.5 | -0.4 |  |  | 
O=C1C(O)=C([C@H]2CC[C@H](c3ccc(Cl)cc3)CC2)C(=O)c2ccccc21 | 80.7 | 83.1 | -0.5 |  |  | 
COCCNC1=C(Cl)C(=O)c2ccccc2C1=O | 98.8 | 67.2 | -1.5 |  |  | 
O=C1C=C(Br)C(=O)c2ccccc21 | 68.1 | 72.2 | -10.1 |  |  | 109
O=C1C(Cl)=C(NCc2ccccc2)C(=O)c2ccccc21 | 99.1 | 96.5 | -2.5 |  |  | 
COC1=CC(=O)c2ccccc2C1=O [2-Methoxy-1,4-naphthoquinone] | 84.5 | 62.3 | -0.5 | 40 | 2300 | 104
O=C1C(Cl)=C(NCCc2ccccc2)C(=O)c2ccccc21 | 93.2 | 110 | -0.7 |  |  | 
COC1=CC(=O)C=C(CO)C1=O | 104 | 101 | 0.1 |  |  | 
O=C1C=CC(=O)c2ccccc21 | 94.8 | 76.6 | -8.8 |  |  | 
CN(C)CCCNC1=C(Cl)C(=O)c2ccccc2C1=O | 110 | 79.4 | -0.9 |  |  | 
Clc1cc2ccccc2cc1Cl | 82.8 | 80.3 | 1.3 |  |  | 
CC(C)CCNC1=C(Cl)C(=O)c2ccccc2C1=O | 103 | 103 | -1.5 |  |  | 
CCN(CC)CCCNC1=C(Cl)C(=O)c2ccccc2C1=O | 93.8 | 68.5 | -0.6 |  |  | 
